Laboratory results reported in ChEMBL document CHEMBL1153389, “Identification of novel antibacterial peptides by chemoinformatics and machine learning” (2009).

How the values were obtained:
Format in all cases: functional
[1] = tested on: Pseudomonas aeruginosa; experiment: Antimicrobial activity against Pseudomonas aeruginosa H103 after overnight incubation by broth microdilution method
In short: (§1)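 Modified broth microdilution. Peptides are serially diluted in 0.01% acetic acid with 0.2% BSA at 10-fold the final concentration, then added to MH medium in polypropylene plates. Bacteria from an overnight culture are added to a final (2-7) × 10^5 CFU/mL. Plates are incubated overnight at 37 °C. MIC is the lowest concentration with no visible growth.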

[2] = tested on: Pseudomonas aeruginosa; experiment: Antimicrobial activity against Pseudomonas aeruginosa H1001 expressing luciferase gene assessed as ratio antimicrobial IC50 for drug to Bac2A peptide by luminescence assay
In short: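 Peptides are made by SPOT synthesis on cellulose, cleaved, and the spots placed in plate wells. Overnight P. aeruginosa H1001 (fliC::luxCDABE) is diluted 1:500 in 100 mM Tris-HCl pH 7.3 with 20 mM glucose and added to the wells. After 30 min, serial dilutions (8 rows) are made. Luminescence is read at 4 h. IC50 is taken from a sigmoid fit and expressed relative to Bac2A run in the same series.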

[3] = tested on: Pseudomonas aeruginosa; experiment: Antimicrobial activity against Pseudomonas aeruginosa LES400 after overnight incubation by broth microdilution method
In short: (§2)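 Modified broth microdilution in polypropylene 96-well plates with Mueller-Hinton (MH) medium. Bulk-synthesized peptides were serially diluted at 10-fold final strength in 0.01% acetic acid with 0.2% BSA, then added 1:10 to MH. Inoculum came from an overnight culture at a final (2-7) × 10^5 CFU/mL. Plates were incubated overnight at 37 °C. MIC was the lowest concentration with no visible growth.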

[4] = tested on: Pseudomonas aeruginosa; experiment: Antimicrobial activity against Pseudomonas aeruginosa H1030 after overnight incubation by broth microdilution method; in short: as §2
[5] = tested on: Pseudomonas aeruginosa; experiment: Antimicrobial activity against Pseudomonas aeruginosa H1027 after overnight incubation by broth microdilution method; in short: as §1
[6] = tested on: Stenotrophomonas maltophilia; experiment: Antimicrobial activity against Pseudomonas maltophilia ATCC 13637 after overnight incubation by broth microdilution method; in short: as §1
[7] = tested on: Enterobacter cloacae; experiment: Antimicrobial activity against class C chromosomal beta lactamase expressing Enterobacter cloacae 218R after overnight incubation by broth microdilution method; in short: as §1
[8] = tested on: Escherichia coli; experiment: Antimicrobial activity against extended-spectrum beta-lactamase producing Escherichia coli 63103 after overnight incubation by broth microdilution method; in short: as §1
[9] = tested on: Escherichia coli; experiment: Antimicrobial activity against extended-spectrum beta-lactamase producing Escherichia coli 64771 after overnight incubation by broth microdilution method; in short: as §1
[10] = tested on: Klebsiella pneumoniae; experiment: Antimicrobial activity against extended-spectrum beta-lactamase-resistant Klebsiella pneumoniae 61962 after overnight incubation by broth microdilution method; in short: as §2
[11] = tested on: Klebsiella pneumoniae; experiment: Antimicrobial activity against extended-spectrum beta-lactamase-resistant Klebsiella pneumoniae 63575 after overnight incubation by broth microdilution method; in short: as §2
[12] = tested on: Staphylococcus aureus; experiment: Antimicrobial activity against Staphylococcus aureus ATCC 25923 after overnight incubation by broth microdilution method; in short: as §2
[13] = tested on: Staphylococcus aureus; experiment: Antimicrobial activity against methicillin-resistant Staphylococcus aureus C623 after overnight incubation by broth microdilution method; in short: as §2
[14] = tested on: Enterococcus faecalis; experiment: Antimicrobial activity against Enterococcus faecalis ATCC 29212 after overnight incubation by broth microdilution method; in short: as §1
[15] = tested on: Enterococcus faecalis; experiment: Antimicrobial activity against vancomycin-resistant Enterococcus faecalis w6190(VanA) isolate after overnight incubation by broth microdilution method; in short: as §2
[16] = tested on: Enterococcus faecalis; experiment: Antimicrobial activity against vancomycin-resistant Enterococcus faecalis f43559 (VanB) isolate after overnight incubation by broth microdilution method; in short: as §2
[17] = tested on: Enterococcus faecium; experiment: Antimicrobial activity against vancomycin-resistant Enterococcus faecium mic80(VanA) isolate after overnight incubation by broth microdilution method; in short: as §2
[18] = tested on: Enterococcus faecium; experiment: Antimicrobial activity against vancomycin-resistant Enterococcus faecium t62764(VanB) isolate after overnight incubation by broth microdilution method; in short: as §2

Substance	Ratio IC50 [2]	also measured
H-AIRRWRIRK-OH	4.62	MIC [1]: > 217 µM; MIC [3]: > 217 µM; MIC [4]: > 217 µM; MIC [5]: 217 µM; MIC [6]: 108 µM; MIC [7]: 108 µM; MIC [8]: 108 µM; MIC [9]: 108 µM; MIC [10]: > 217 µM; MIC [11]: > 217 µM; MIC [12]: 54 µM; MIC [13]: 54 µM; MIC [14]: > 217 µM; MIC [15]: > 217 µM; MIC [16]: > 217 µM; MIC [17]: 108 µM; MIC [18]: 14 µM
H-AWRFKNIRK-OH	9.2	MIC [1]: > 223 µM; MIC [3]: > 223 µM; MIC [4]: > 223 µM; MIC [5]: 111 µM; MIC [6]: > 223 µM; MIC [7]: > 223 µM; MIC [8]: > 223 µM; MIC [9]: 223 µM; MIC [10]: > 223 µM; MIC [11]: > 223 µM; MIC [12]: 223 µM; MIC [13]: > 223 µM; MIC [14]: > 223 µM; MIC [15]: > 223 µM; MIC [16]: > 223 µM; MIC [17]: > 223 µM; MIC [18]: 223 µM
H-KRIMKLKMR-OH	6.5	MIC [1]: > 226 µM; MIC [3]: > 226 µM; MIC [4]: > 226 µM; MIC [5]: > 226 µM; MIC [6]: > 226 µM; MIC [7]: > 226 µM; MIC [8]: > 226 µM; MIC [9]: > 226 µM; MIC [10]: > 226 µM; MIC [11]: > 226 µM; MIC [12]: > 226 µM; MIC [13]: > 226 µM; MIC [14]: > 226 µM; MIC [15]: > 226 µM; MIC [16]: > 226 µM; MIC [17]: > 226 µM; MIC [18]: > 226 µM
H-RKVRWKIRV-OH	0.32	–
H-RKWMGRFLM-OH	4.38	–
H-RKWRWRWLK-OH	0.31	–
H-RKWWRWWRW-OH	0.31	–
H-RLKKVRWWW-OH	0.34	–
H-RLVHWIRRV-OH	2.62	–
H-RNKFGGNWR-OH	25	–
H-RQNGVWRVF-OH	8.26	–
H-RRFKKWYWY-OH	0.26	–
H-RRIRRVRWG-OH	8.22	–
H-RRIWRWWWW-OH	0.68	–
H-RRKWWWRWW-OH	0.27	–
H-RRMGNGGFR-OH	8.71	–
H-RRMKKLRRK-OH	4.22	–
H-RRRKTWYWW-OH	0.32	–
H-RRRKWWIWG-OH	0.57	–
H-RRRKWWIWW-OH	0.18	–
H-RRRWWWIIV-OH	0.85	–

Substance	Ratio IC50 [2]	also measured
H-RRVQRGKWW-OH	6.3	–
H-RRWFVKWWY-OH	0.52	–
H-RRWWHLWRK-OH	0.38	–
H-RRWWMRWWV-OH	0.33	–
H-RSGKKRWRR-OH	6.5	–
H-RVFVKIRMK-OH	0.72	–
H-RVKTWRVRT-OH	5.66	–
H-RVRWWKKRW-OH	0.27	–
H-RVWFKRRWW-OH	0.26	–
H-RVWRNGYSR-OH	10.24	–
H-RWFRWWKRW-OH	0.26	–
H-RWIGVIIKY-OH	2.24	–
H-RWILWWWRI-OH	25	–
H-RWKIFIRWW-OH	1.82	–
H-RWKMWWRWV-OH	0.24	–
H-RWLVLRKRW-OH	0.53	–
H-RWMVSKIWY-OH	25	–
H-RWRGIVHIR-OH	4.93	–
H-RWRIKFKRW-OH	0.26	–
H-RWRIKRWWW-OH	0.12	–
H-RWRRKWWWW-OH	0.39	–

Substance	Ratio IC50 [2]	also measured
H-RWRRWKWWW-OH	0.4	–
H-RWRWKRWWW-OH	0.25	–
H-RWRWWIKII-OH	0.46	–
H-RWRWWKRWY-OH	0.2	–
H-RWWIRKWWR-OH	0.21	–
H-RWWLKIRKW-OH	0.18	–
H-RWWRKWWIR-OH	0.24	–
H-RWWRWRKWW-OH	0.28	–
H-RWYRKRWSW-OH	0.7	–
H-SFNWKRSGK-OH	25	–
H-SKNVRTWRQ-OH	7.06	–
H-SSGVRWSWR-OH	8.16	–
H-SWYRTRKRV-OH	6.66	–
H-TRGWSLGTR-OH	12.15	–
H-TRKVWWWRW-OH	0.76	–
H-VKRYYWRWR-OH	1.23	–
H-VLVKKRRRR-OH	12.48	–
H-VRIVRVRIR-OH	2.22	–
H-VSGNWRGSR-OH	8.54	–
H-VVLKIVRRF-OH	25	MIC [1]: > 241 µM; MIC [3]: > 241 µM; MIC [4]: > 241 µM; MIC [5]: 241 µM; MIC [6]: 60 µM; MIC [7]: 241 µM; MIC [8]: > 241 µM; MIC [9]: 241 µM; MIC [10]: > 241 µM; MIC [11]: > 241 µM; MIC [12]: 241 µM; MIC [13]: 241 µM; MIC [14]: 241 µM; MIC [15]: > 241 µM; MIC [16]: > 241 µM; MIC [17]: 241 µM; MIC [18]: 60 µM
H-WGGHKRRGW-OH	6.19	–

Substance	Ratio IC50 [2]	also measured
H-WGKRRGWNT-OH	7.91	–
H-WGRGGWTNR-OH	25	–
H-WGRTRWSSR-OH	9.64	–
H-WHGGQKWRK-OH	8.5	–
H-WHGVRWWKW-OH	2.5	–
H-WHYRSQVGR-OH	6.65	–
H-WIRKRSRIF-OH	3.39	–
H-WKRWKWWKR-OH	0.25	–
H-WKRWRWIRW-OH	0.28	–
H-WRFKVLRQR-OH	7.08	–
H-WRNRKVVWR-OH	6.79	–
H-WRRWWKWWR-OH	0.23	–
H-WRWRWWKRW-OH	0.28	–
H-WRWWKWWRR-OH	0.23	–
H-WRWWWKKWR-OH	0.19	–
H-WRWYWWKKR-OH	0.22	–
H-WSQNVRTRI-OH	5.71	–
H-WVKVWKYTW-OH	5.64	–
H-WVRFVYRYW-OH	2.15	–
H-YQRLFVRIR-OH	25	–
